The text below walks through data of ChEMBL document CHEMBL1135651 (J Med Chem, 2002).

SMILES strings stand for the structures. pIC50: −log10 of the molar value. The source made the active and inactive calls. No cut-off for these calls is given here.

Experiment [1] deals with T1, Prostaglandin G/H synthase 1 (Homo sapiens, UniProt P23219). Description: The inhibitory activity against Prostaglandin G/H synthase 1 measured as TXB2 production after blood coagulation using human Whole blood assay.
The target of experiment [2] is T2, Prostaglandin G/H synthase 2 (Homo sapiens, UniProt P35354).
T2 sequence (P35354 whole entry): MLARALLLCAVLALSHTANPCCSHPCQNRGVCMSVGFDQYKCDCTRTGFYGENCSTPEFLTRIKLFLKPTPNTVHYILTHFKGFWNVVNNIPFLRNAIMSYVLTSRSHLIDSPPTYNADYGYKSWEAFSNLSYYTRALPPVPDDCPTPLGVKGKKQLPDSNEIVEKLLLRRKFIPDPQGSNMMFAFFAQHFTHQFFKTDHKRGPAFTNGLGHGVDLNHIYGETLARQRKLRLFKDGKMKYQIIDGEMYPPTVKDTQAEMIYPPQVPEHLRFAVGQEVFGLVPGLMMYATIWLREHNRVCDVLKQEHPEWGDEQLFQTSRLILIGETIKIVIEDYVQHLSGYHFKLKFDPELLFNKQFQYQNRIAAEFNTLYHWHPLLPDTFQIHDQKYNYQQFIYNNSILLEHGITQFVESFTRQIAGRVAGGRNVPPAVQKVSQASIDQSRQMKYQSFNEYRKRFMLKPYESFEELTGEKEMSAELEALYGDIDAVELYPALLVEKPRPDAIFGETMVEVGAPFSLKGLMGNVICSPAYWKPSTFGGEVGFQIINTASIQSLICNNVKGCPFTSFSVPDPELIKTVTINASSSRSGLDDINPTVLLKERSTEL
Briefly: The inhibitory activity against cyclooxygenase Prostaglandin G/H synthase 2 (COX-2) measured as PGE-2 production after stimulation by lipopolysaccharide (LPS) using human Whole blood assay.

Experiment [3] has as its system Rattus norvegicus. Description: The percentage growth of paw after injection of carrageneen at a dose of 30 mg/kg dose; Toxic. In kind it is functional, organism-based. Details: dose 30 mg/kg. The method, boiled down: (§1)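 Wistar rats (250 g) given drug intraperitoneally, 10 or 30 mg/kg, from a 10 mg/mL DMSO solution. After 1 h, 0.1 mL 1% lambda carrageenan was injected into the right hind paw plantar region. At 3 h, rats were euthanized with nembutal (100 mg/kg) and paws cut at the ankle. Swelling was taken as % weight increase over the control paw. Mean ± SD, n = 6.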

Experiment [4] has as its system Rattus norvegicus. Briefly: The percentage growth of paw after injection of carrageneen at a dose of 10 mg/kg dose. The class given is functional. The method, boiled down:
as §1

For experiment [5], the target named is T1, Prostaglandin G/H synthase 1. Briefly: The inhibitory activity against cyclooxygenase Prostaglandin G/H synthase 1 measured as TXB2 production after blood coagulation using human Whole blood assay: NI means no inhibition. The method, boiled down: (§2)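 Human whole blood; COX-1 activity read as TXB2 produced during blood coagulation. Each drug run in triplicate over 100 to 0.01 μM. IC50 calculated from the concentration series. No inhibition at 100 μM recorded as ni.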

Experiment [6] has as its system Rattus norvegicus. Description: The percentage growth of paw after injection of carrageneen at a dose of 30 mg/kg dose. The class given is functional. The method, boiled down: as §1
In experiment [7] the target is T3, Prostaglandin G/H synthase 2 (Homo sapiens) (UniProt P35354).
T3 sequence (whole entry): T2 sequence (P35354 whole entry)
Description: The inhibitory activity against cyclooxygenase Prostaglandin G/H synthase 2 (COX-2) measured as PGE-2 production after stimulation by lipopolysaccharide (LPS) using human Whole blood assay:NI means no inhibition.

The target of experiment [8] is T1, Prostaglandin G/H synthase 1. Description: The inhibitory activity against Prostaglandin G/H synthase 1 measured as TXB2 production after blood coagulation using human Whole blood assay: NI means no inhibition. The method, boiled down:
as §2

T1 sequence (P23219 whole entry): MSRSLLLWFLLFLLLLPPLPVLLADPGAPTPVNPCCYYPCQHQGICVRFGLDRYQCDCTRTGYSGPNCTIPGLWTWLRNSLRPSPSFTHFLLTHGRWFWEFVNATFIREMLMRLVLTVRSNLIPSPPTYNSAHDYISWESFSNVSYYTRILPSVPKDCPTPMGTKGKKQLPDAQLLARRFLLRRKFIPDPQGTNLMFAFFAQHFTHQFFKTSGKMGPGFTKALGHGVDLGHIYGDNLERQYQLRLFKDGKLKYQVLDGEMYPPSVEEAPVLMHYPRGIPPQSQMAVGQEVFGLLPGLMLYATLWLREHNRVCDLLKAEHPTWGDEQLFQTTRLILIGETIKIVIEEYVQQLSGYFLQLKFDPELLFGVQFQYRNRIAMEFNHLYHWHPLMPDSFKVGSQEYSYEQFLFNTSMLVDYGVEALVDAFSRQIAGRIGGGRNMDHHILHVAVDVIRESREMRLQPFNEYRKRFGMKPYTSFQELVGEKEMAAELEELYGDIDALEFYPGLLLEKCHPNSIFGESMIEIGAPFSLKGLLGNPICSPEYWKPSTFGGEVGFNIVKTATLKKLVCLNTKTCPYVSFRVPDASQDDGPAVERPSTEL

As usually defined, the pIC50 is −log10 of the IC50, conventionally taken in molar units. High values mean a low IC50, low ones a high IC50. As to `CS(=O)(=O)Nc1ccncc1Oc1ccccc1`, the pIC50 is 5.31 in experiment [1] and 4.43 in experiment [2]. Besides, the Growth result with Rattus norvegicus [3] was “Toxic”.
In the case of `CN(c1ccc([N+](=O)[O-])cc1Oc1ccccc1)S(C)(=O)=O`, the Growth was 84.6% in the experiment on Rattus norvegicus [4] and 65.6% in the experiment on Rattus norvegicus [6]. Besides, the NI result in experiment [5] is “inactive”.
Regarding `CS(=O)(=O)Nc1ccc([N+](=O)[O-])cc1Oc1ccccc1` [NIMESULIDE], the results for the Growth in the experiment with Rattus norvegicus [4] and in the experiment with Rattus norvegicus [6] were 58% and 54%, respectively.
As to `O=S(=O)(Nc1ccncc1Oc1ccccc1)C(F)(F)F`, the figures for the Growth in the experiment on Rattus norvegicus [4] and in the experiment on Rattus norvegicus [6] were 74.7% and 54.1%, respectively.
With `CS(=O)(=O)Nc1cccnc1Oc1ccccc1`, the inhibition result in experiment [7] and in experiment [8] was “inactive” throughout.
